# ChEMBL document CHEMBL1148376, “Synthesis, monoamine transporter binding properties, and behavioral pharmacology of a series of 3beta-(substituted phenyl)-2beta-(3'-substituted isoxazol-5-yl)tropanes” (J Med Chem, 2004)
# What was measured:
# Mus musculus [1] = species: Mus musculus; assay: Hour 1 ratio to cocaine was determined for locomotor activity in mice; type: functional
# Mus musculus [2] = assay: Percent change from vehicle in locomotor activity in mice at 30 mg/kg (ip) in 4 h; type: functional
# Mus musculus [3] = assay: Percent change in locomotor activity in mice at 3 mg/kg i.p. in 2 h.; type: functional; details: route intraperitoneal
# In short: (§1)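 Mice habituated 1/2 h to photocell activity chambers, then injected ip with compound homogenized in 0.5% methyl cellulose (10 mL/kg); vehicle controls; N = 5 or 6 per dose. Photobeam interruptions recorded in 10-min bins for 4 h, grouped into 1-h bins; one-way ANOVA with Newman-Keuls post hoc test (p < 0.05).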
# Mus musculus [4] = assay: Percent change in locomotor activity in mice at 3 mg/kg i.p. in 3 h.; type: functional; details: route intraperitoneal; in short: as §1
# Rattus norvegicus [5] = assay: Drug discrimination effect of compound in rats, expressed as percent of rats choosing the cocaine lever at dose 30 mg/kg (ip); type: functional
# [6] = target: T1, Sodium-dependent serotonin transporter (Rattus norvegicus, UniProt P31652); assay: Binding affinity towards serotonin transporter 5-HTT was determined using [3H]paroxetine radioligand.
# T1 sequence (P31652 whole entry): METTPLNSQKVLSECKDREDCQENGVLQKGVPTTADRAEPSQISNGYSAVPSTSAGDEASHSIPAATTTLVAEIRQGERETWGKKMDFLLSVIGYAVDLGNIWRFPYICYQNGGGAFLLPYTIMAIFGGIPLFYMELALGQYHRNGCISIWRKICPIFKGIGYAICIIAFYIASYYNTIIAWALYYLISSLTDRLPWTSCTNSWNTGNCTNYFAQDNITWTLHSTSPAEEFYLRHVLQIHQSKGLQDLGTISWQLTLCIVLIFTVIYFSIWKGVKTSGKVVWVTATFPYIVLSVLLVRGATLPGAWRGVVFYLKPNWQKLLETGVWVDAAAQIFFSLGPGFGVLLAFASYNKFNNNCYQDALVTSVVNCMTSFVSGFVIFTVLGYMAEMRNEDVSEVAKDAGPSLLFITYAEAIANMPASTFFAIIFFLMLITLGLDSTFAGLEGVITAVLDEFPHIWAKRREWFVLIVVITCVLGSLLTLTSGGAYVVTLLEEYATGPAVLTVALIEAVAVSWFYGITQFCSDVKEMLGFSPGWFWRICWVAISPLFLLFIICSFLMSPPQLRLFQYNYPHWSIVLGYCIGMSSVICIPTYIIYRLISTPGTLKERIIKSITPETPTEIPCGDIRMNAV
# In short: (§2)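 Competition binding at the 5-HTT with 0.2 nM [3H]paroxetine (final concentration). Other procedures follow earlier published methods.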
# [7] = target: T1, Sodium-dependent serotonin transporter; assay: Inhibitory concentration required to inhibit serotonin transporter 5-HTT was determined by using [3H]paroxetine radioligand; in short: as §2
# [8] = target: T2, Norepinephrine transporter (Rattus norvegicus, UniProt Q9WTR4); assay: Binding affinity towards norepinephrine transporter was determined using [3H]nisoxetine radioligand.
# T2 sequence (Q9WTR4 whole entry): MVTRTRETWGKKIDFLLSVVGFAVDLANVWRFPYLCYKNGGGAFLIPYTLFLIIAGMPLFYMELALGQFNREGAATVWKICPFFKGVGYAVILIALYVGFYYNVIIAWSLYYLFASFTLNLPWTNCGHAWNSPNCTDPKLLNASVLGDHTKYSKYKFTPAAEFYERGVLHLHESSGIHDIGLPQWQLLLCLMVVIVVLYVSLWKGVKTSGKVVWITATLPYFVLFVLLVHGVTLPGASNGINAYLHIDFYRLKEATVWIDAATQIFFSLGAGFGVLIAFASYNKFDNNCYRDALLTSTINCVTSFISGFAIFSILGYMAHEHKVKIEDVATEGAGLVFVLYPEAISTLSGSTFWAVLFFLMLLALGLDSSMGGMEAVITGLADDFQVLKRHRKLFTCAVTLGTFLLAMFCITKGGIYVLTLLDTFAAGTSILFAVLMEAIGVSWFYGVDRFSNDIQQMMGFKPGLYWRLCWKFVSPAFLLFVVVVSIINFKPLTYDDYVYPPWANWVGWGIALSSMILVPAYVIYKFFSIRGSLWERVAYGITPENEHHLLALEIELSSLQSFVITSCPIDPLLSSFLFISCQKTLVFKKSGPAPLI
# In short: (§3)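 Competition binding at the NET with 0.5 nM [3H]nisoxetine (final concentration). Other procedures follow earlier published methods.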
# Mus musculus [9] = assay: Percent change in locomotor activity in mice at 3 mg/kg i.p. in 4 h.; type: functional; details: route intraperitoneal; in short: as §1
# Rattus norvegicus [10] = assay: Effective dose for drug discrimination effect in rat (ip); type: functional
# In short: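 Cocaine-trained rat drug discrimination, FR10, 10-min sessions. Compound in 0.5% methyl cellulose given ip 15 min before session, usually to 7-8 rats per dose. Doses were raised from ≤20% to ≥80% cocaine-lever choice, capped at 30 mg/kg, >50% loss of pressing, or side effects.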
# Mus musculus [11] = assay: Percent change from vehicle in locomotor activity in mice at 30 mg/kg (ip) in 1 h; type: functional
# Rattus norvegicus [12] = assay: Drug discrimination effect of compound in rats, expressed as percent of rats choosing the cocaine lever at dose 17 mg/kg (ip); type: functional
# Mus musculus [13] = assay: Percent change from vehicle in locomotor activity in mice at 10 mg/kg (ip) in 2 h; type: functional
# Mus musculus [14] = assay: Percent change from vehicle in locomotor activity in mice at 10 mg/kg (ip) in 4 h; type: functional
# Mus musculus [15] = assay: Percent change in locomotor activity in mice at 3 mg/kg i.p. in 1 h.; type: functional; details: route intraperitoneal; in short: as §1
# Mus musculus [16] = species: Mus musculus; assay: Effective dose for locomotor activity in mice in the peak hour.; type: functional
# Mus musculus [17] = assay: Percent change from vehicle in locomotor activity in mice at 10 mg/kg (ip) in 1 h; type: functional
# Mus musculus [18] = assay: Percent change from vehicle in locomotor activity in mice at 30 mg/kg (ip) in 3 h; type: functional
# [19] = target: Sodium-dependent dopamine transporter (Rattus norvegicus, UniProt P23977); assay: Inhibitory concentration required to inhibit dopamine transporter DAT was determined by using [3H]WIN-35428 radioligand
# Sodium-dependent dopamine transporter, sequence (P23977 whole entry): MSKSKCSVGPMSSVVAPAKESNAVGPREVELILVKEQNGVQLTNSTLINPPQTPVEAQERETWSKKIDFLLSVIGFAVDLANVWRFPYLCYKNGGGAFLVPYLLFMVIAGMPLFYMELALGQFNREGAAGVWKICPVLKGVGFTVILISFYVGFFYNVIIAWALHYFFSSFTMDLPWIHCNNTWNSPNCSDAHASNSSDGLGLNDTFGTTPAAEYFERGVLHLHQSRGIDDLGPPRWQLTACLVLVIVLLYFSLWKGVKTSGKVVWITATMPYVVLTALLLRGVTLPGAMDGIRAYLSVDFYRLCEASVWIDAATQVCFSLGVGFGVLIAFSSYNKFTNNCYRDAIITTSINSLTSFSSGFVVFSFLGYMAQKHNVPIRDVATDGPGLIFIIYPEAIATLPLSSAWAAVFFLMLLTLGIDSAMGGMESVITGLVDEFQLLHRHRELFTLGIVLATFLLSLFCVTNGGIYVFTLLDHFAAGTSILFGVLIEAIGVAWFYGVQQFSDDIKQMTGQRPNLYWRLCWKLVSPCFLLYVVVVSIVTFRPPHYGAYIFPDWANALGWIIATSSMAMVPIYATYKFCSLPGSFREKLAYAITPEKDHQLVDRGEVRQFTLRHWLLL
# In short: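 Competition binding at the DAT with 0.5 nM [3H]WIN35,428 (final concentration). Other procedures follow earlier published methods.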
# Mus musculus [20] = assay: Percent change from vehicle in locomotor activity in mice at 10 mg/kg (ip) in 3 h; type: functional
# Mus musculus [21] = assay: Percent change from vehicle in locomotor activity in mice at 30 mg/kg (ip) in 2 h; type: functional
# [22] = target: T2, Norepinephrine transporter; assay: Inhibition of norepinephrine transporter (NET) determined using [3H]nisoxetine radioligand.; in short: as §3
# Rattus norvegicus [23] = assay: Drug discrimination effect of compound in rats, expressed as percent of rats choosing the cocaine lever at dose 5.6 mg/kg (ip); type: functional
# Mus musculus [24] = assay: Percent change in locomotor activity in mice at 1 mg/kg i.p. in 4 h.; type: functional; details: route intraperitoneal; in short: as §1
# Mus musculus [25] = assay: Percent change from vehicle in locomotor activity in mice at 0.3 mg/kg (ip) in 2 h; type: functional
# Mus musculus [26] = assay: Percent change from vehicle in locomotor activity in mice at 0.3 mg/kg (ip) in 4 h; type: functional
# Rattus norvegicus [27] = assay: Drug discrimination effect of compound in rats, expressed as percent of rats choosing the cocaine lever at dose 0.3 mg/kg (ip); type: functional
# Mus musculus [28] = assay: Percent change in locomotor activity in mice at 1 mg/kg i.p. in 1 h.; type: functional; details: route intraperitoneal
# Rattus norvegicus [29] = assay: Drug discrimination effect of compound in rats, expressed as percent of rats choosing the cocaine lever at dose 0.17 mg/kg (ip); type: functional
# Mus musculus [30] = assay: Percent change from vehicle in locomotor activity in mice at 0.3 mg/kg (ip) in 3 h; type: functional
# Mus musculus [31] = assay: Percent change locomotor activity in mice at 1 mg/kg i.p. in 3 h.; type: functional; details: route intraperitoneal; in short: as §1
# Mus musculus [32] = assay: Percent change in locomotor activity in mice at 1 mg/kg i.p. in 2 h.; type: functional; details: route intraperitoneal; in short: as §1
# Rattus norvegicus [33] = assay: Drug discrimination effect of compound in rats, expressed as percent of rats choosing the cocaine lever at dose 0.1 mg/kg (ip); type: functional
# Mus musculus [34] = assay: Percent change from vehicle in locomotor activity in mice at 0.3 mg/kg (ip) in 1 h; type: functional
# Mus musculus [35] = assay: Percent change from vehicle in locomotor activity in mice at 0.1 mg/kg (ip) in 1 h; type: functional
# Mus musculus [36] = assay: Percent change from vehicle in locomotor activity in mice at 0.1 mg/kg (ip) in 4 h; type: functional
# Mus musculus [37] = assay: Percent change from vehicle in locomotor activity in mice at 0.1 mg/kg (ip) in 2 h; type: functional
# Mus musculus [38] = assay: Percent change from vehicle in locomotor activity in mice at 0.1 mg/kg (ip) in 3 h; type: functional
# Rattus norvegicus [39] = assay: Drug discrimination effect of compound in rats, expressed as percent of rats choosing the cocaine lever at dose 1.7 mg/kg (ip); type: functional
# Rattus norvegicus [40] = assay: Drug discrimination effect of compound in rats, expressed as percent of rats choosing the cocaine lever at dose 10 mg/kg (ip); type: functional
# Rattus norvegicus [41] = assay: Drug discrimination effect of compound in rats, expressed as percent of rats choosing the cocaine lever at dose 0.56 mg/kg (ip); type: functional
# Rattus norvegicus [42] = assay: Drug discrimination effect of compound in rats, expressed as percent of rats choosing the cocaine lever at dose 1 mg/kg (ip); type: functional
Structure (SMILES),Ratio (Mus musculus [1]),Change (Mus musculus [3]),Change (Mus musculus [4]),Ki [6],IC50 [7],Ki [8],Change (Mus musculus [9]),ED50 (Rattus norvegicus [10]),Change (Mus musculus [15]),ED50 (Mus musculus [16]),IC50 [19],IC50 [22],Change (Mus musculus [24]),Change (Mus musculus [25]),Change (Mus musculus [26]),Drug discrimination effect (Rattus norvegicus [27]),Change (Mus musculus [28]),Change (Mus musculus [30]),Change (Mus musculus [31]),Change (Mus musculus [32]),other results
COc1ccc(-c2cc(C3C(c4ccc(C)cc4)CC4CCC3N4C)on2)cc1 (stereo not given),0.6,32%,27%,366 nM,4030 nM,455 nM,30%,11 mg/kg,73%,12.8 mg/kg,3.93 nM,756 nM,–,–,–,–,–,–,–,–,Change (Mus musculus [2]): 483%; Drug discrimination effect (Rattus norvegicus [5]): 83%; Change (Mus musculus [11]): 290%; Drug discrimination effect (Rattus norvegicus [12]): 43%; Change (Mus musculus [13]): 115%; Change (Mus musculus [14]): 34%; Change (Mus musculus [17]): 187%; Change (Mus musculus [18]): 430%; Change (Mus musculus [20]): 65%; Change (Mus musculus [21]): 235%; Drug discrimination effect (Rattus norvegicus [23]): 0%
Cc1ccc(C2CC3CCC(C2c2cc(C)no2)N3C)cc1 (stereo not given),1.1,552%,986%,348 nM,–,153 nM,221%,0.28 mg/kg,478%,1.1 mg/kg,0.93 nM,254 nM,78%,156%,48%,83%,341%,75%,392%,413%,Drug discrimination effect (Rattus norvegicus [29]): 0%; Drug discrimination effect (Rattus norvegicus [33]): 13%; Change (Mus musculus [34]): 140%
Cc1cc(C2C(c3ccc(Cl)cc3)CC3CCC2N3C)on1 (stereo not given),1.2,–,–,52 nM,572 nM,109 nM,–,0.21 mg/kg,–,0.2 mg/kg,0.59 nM,181 nM,981%,526%,392%,88%,543%,735%,926%,434%,Change (Mus musculus [35]): 48%; Change (Mus musculus [36]): -23%; Drug discrimination effect (Rattus norvegicus [29]): 25%; Drug discrimination effect (Rattus norvegicus [33]): 0%; Change (Mus musculus [37]): 92%; Change (Mus musculus [34]): 354%; Change (Mus musculus [38]): 38%
Cc1ccc(C2CC3CCC(C2c2cc(-c4ccc(F)cc4)no2)N3C)cc1 (stereo not given),0.4,80%,148%,–,> 100000 nM,552 nM,140%,7.27 mg/kg,105%,6.3 mg/kg,6.45 nM,917 nM,–,–,–,–,–,–,–,–,Change (Mus musculus [2]): 179%; Change (Mus musculus [11]): 192%; Drug discrimination effect (Rattus norvegicus [12]): 88%; Change (Mus musculus [13]): 268%; Change (Mus musculus [14]): 148%; Drug discrimination effect (Rattus norvegicus [39]): 0%; Change (Mus musculus [17]): 117%; Change (Mus musculus [18]): 387%; Change (Mus musculus [20]): 84%; Drug discrimination effect (Rattus norvegicus [40]): 25%; Change (Mus musculus [21]): 383%; Drug discrimination effect (Rattus norvegicus [23]): 25%
CCc1cc(C2C(c3ccc(C)cc3)CC3CCC2N3C)on1 (stereo not given),1.4,893%,725%,582 nM,6400 nM,180 nM,81%,0.82 mg/kg,613%,0.9 mg/kg,1.62 nM,299 nM,48%,99%,-72%,0%,449%,173%,222%,489%,Drug discrimination effect (Rattus norvegicus [41]): 14%; Drug discrimination effect (Rattus norvegicus [39]): 100%; Change (Mus musculus [34]): 34%; Drug discrimination effect (Rattus norvegicus [42]): 75%
